GRK2 aptamer HTS – human GRK2 inhibition via aptamer displacement; P25098; bead flow cytometry, FAM-aptamer displacement from GRK2; inhibition of aptamer binding, % at 10 µM; 330,000 tested, 0.59% active; AID 488847;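 active = inhibition of aptamer binding above 40%, roughly 3 SD of noise, on plates passing a quality check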;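 note: median bead fluorescence of bound FAM aptamer so fluorescent compounds give negative values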
SUMO1 PPI mod – modulators of human SUMO1-mediated protein-protein interactions | P63165 | SUMO1 binding to a labelled peptide, TR-FRET, 1 h | inhibition, % at 20 µM | 360,000 tested, 0.33% active | AID 602429; in the data active = inhibition above about 37%
Target sequence (P63165 whole entry, looked up): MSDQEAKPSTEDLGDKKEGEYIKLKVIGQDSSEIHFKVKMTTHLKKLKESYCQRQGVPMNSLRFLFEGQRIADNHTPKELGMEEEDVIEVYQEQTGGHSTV
DNMT1 inh – blocks human DNA methyltransferase DNMT1; P26358; DNMT1 molecular beacon, Hinp1I cleavage, fluorescence; inhibition (reported as % activation of signal), % at 10 µM; 360,000 tested, 0.83% active; AID 588458; in the data active = inhibition above about 50%
LMPTP inh – blocks human LMPTP phosphatase; inhibition, % at 20 µM; AID 651560; recombinant LMPTP-A, OMFP fluorogenic substrate, fluorescence intensity; 360,000 tested, 0.22% active; P24666;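 active = compounds that cut the enzyme signal by at least half of the control window in the single-dose screen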
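Test system: LMPTP-A, protein tyrosine phosphatase of low molecular weight; Input: 0.625 nM enzyme; Incubation: 50 min dark incubation at room temperature; Signal: endpoint fluorescence intensity from OMFP dephosphorylation; Read-out basis: % inhibition versus control wells.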
Scp1 inh – Scp-1 (human) phosphatase inhibition; Recombinant Scp1, phosphopeptide, malachite green phosphate absorbance; inhibition, % at 20 µM; 340,000 tested, 0.88% active;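 active = inhibition above about 50% at 20 µM, limit read from the data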
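System: truncated SCP-1 phosphatase (76-261aa); medium: Tris acetate buffer pH 5.5 with MgCl2 and Tween-20; incubation: 45 min room-temperature reaction, 5 min colour, 30 min stabiliser; compound: single 20 µM dose, 1% DMSO; reagent: Phosphorylated 17-residue peptide substrate; read-out: % inhibition at 20 µM; technique: colorimetric free-phosphate detection, absorbance 630 nm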
STEP block – inhibitors of human striatal-enriched phosphatase STEP; P54829; recombinant STEP, OMFP fluorogenic substrate, fluorescence; inhibition, % at 20 µM; 360,000 tested, 0.25% active; AID 588621;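 active = inhibition at 20 µM, scaled per plate between control wells, above about 37%, limit read from the data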
Target sequence (P54829 whole entry, looked up): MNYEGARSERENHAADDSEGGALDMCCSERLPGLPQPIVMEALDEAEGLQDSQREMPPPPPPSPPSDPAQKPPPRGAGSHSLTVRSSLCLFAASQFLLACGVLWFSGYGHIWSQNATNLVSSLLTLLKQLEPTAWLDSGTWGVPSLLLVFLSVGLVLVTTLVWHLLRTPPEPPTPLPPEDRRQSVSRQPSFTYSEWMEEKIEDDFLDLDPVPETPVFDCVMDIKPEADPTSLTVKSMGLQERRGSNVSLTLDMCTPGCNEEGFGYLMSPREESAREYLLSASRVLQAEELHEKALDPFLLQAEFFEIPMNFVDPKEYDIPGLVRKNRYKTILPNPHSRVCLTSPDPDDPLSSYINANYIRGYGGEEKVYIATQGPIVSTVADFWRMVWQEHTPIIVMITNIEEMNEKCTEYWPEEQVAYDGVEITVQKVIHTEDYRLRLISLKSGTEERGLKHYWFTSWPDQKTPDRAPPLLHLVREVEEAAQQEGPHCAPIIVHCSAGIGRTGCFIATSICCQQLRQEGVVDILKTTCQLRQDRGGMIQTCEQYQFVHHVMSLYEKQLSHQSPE
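Also added – OMFP at 25 µM · Test system – STEP tyrosine phosphatase · Technique – FITC-channel fluorescence of OMFP product · Schedule – 20 min at room temperature, dark · Evaluation – control-normalized % inhibition with plate pattern correction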
DNMT1 interf DR – counter-screen for DNMT1 inhibitors: spectral interference, dose response; IC50, µM; 200 tested, under 10 active; shares compounds with DNMT1 inh; molecular beacon fluorescence; call rule not given here
DNMT1 confirm – DNMT1 inhibition confirmation, single concentration. AID 602385. DNMT1 molecular beacon HinP1I cleavage, fluorescence. 2,300 tested, 8% active. inhibition, % at 10 µM. shares compounds with DNMT1 inh;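 active = average inhibition of at least 30% in the single-concentration confirmation test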
Beacon interf – beacon fluorescence artifact counter-screen; shares compounds with DNMT1 inh; DNMT1 molecular beacon spectral interference counterscreen, fluorescence 485/520; activation (fluorescence interference), % at 10 µM; 2,300 tested, 1% active;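 active = activation of at least 30% at 10 µM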;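 note: DNMT1 catalytic domain with a HinP1I cleavage step and a FAM/dabcyl DNA beacon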
A number is an active result; n = inactive; x = no result given; ! = not active in a repeat. Shown are actives, neighbours in structure and some others; about 2.1% of the full set was active somewhere.

SMILES	GRK2 aptamer HTS	SUMO1 PPI mod	DNMT1 inh	LMPTP inh	Scp1 inh	STEP block	DNMT1 confirm	Beacon interf	others
NC(=O)CC(NC(=O)Cc1cccc2ccccc12)c1ccc(NC2CCCCC2)c([N+](=O)[O-])c1 (stereo not given)	n	n	64	n	n	n	n	n
O=C(Nc1cccc(-c2csc(Nc3ccccc3)n2)c1)c1ccccc1	n	n	n	n	n	n	x	x
COc1ccc2cc3cc(C(=O)Nc4ccc5c(c4)OCO5)oc3nc2c1	n	n	60	n	n	n	n	n
CCN(c1ccccc1)S(=O)(=O)c1cc(NC(=O)CSc2n[nH]c(=O)[nH]c2=O)ccc1Cl	n	n	65	n	n	n	n	n
Cc1cccc(C)c1NC(=O)C(c1ccnc2ccccc12)N1CCN(C)CC1 (stereo not given)	x	n	x	n	x	x	x	x
Cc1ccc(C(=O)Nc2cccc(C(F)(F)F)c2)cc1NC(=O)c1cnnc2ccccc12	n	n	55!	n	n	n	n	n
CCN1/C(=C\C=C2\C(=O)N(c3ccccc3)C(=S)N2C)Sc2ccccc21	x	n	55.0	n	n	n	n	n
CCCC(=O)Nc1ccc(-c2nc3cc(C)c(C)cc3o2)cc1	n	n	55.6	n	n	n	n	n
CCC(C)n1c(SCC(=O)NC2CC2)nc2ccccc2c1=O (stereo not given)	x	n	n	n	x	n	x	x
CC1(C(=O)NS(=O)(=O)c2ccc(Br)cc2)CCN1C(=O)Cc1ccsc1 (stereo not given)	x	n	n	n	x	n	x	x
O=C1C(CCc2ccccc2)ON=C(c2cnccn2)N1Cc1ccc(F)cc1 (stereo not given)	x	n	n	n	x	n	x	x
Cc1nn(-c2ccccc2)c(Cl)c1C(=O)NC1CCCCC1	n	n	n	n	n	n	x	x
COc1cc2c(cc1NC(=O)CSc1nnnn1-c1ccccc1)oc1ccccc12	n	n	52	n	n	n	n	n
COc1cc(C2C(C#N)=C(N)Oc3c2ccc2ccccc32)ccc1OCC(=O)Nc1cccc(C)c1 (stereo not given)	n	n	n	n	n	n	x	x
Cc1ccc(-c2cc(C(F)F)n3ncc(C(=O)NCc4ccco4)c3n2)cc1	n	n	76	n	n	n	n	n
Cc1ccc(S(=O)(=O)N2[C@@H](CO)CO[C@H]2CC(=O)c2ccc(F)cc2)cc1	x	n	x	n	x	x	x	x
CCN(CC)c1ccc2cc(-c3nnc(-c4ccccc4)o3)c(=O)oc2c1	n	n	102	n	n	n	88	134
O=C1N=C(N2CCOCC2)SC1=Cc1ccco1	x	n	81	n	n	n	n	n
O=C(N/N=C/c1ccccc1)c1ccc(CN2C(=O)c3cccc4cccc2c34)cc1	n	n	53	n	n	n	n	n
N#CC1=C(S)N(c2ccc(F)cc2)C(c2ccco2)NC1=O (stereo not given)	n	n	n	n	n	n	x	x
Cc1cc[n+](CC(=O)c2cccc([N+](=O)[O-])c2)c2ccccc12	n	n	53	n	n	n	43	n	DNMT1 interf DR=n
Nc1nc(SCc2ccccc2Cl)nc2nc3c(cc12)CCCC3	n	n	n	n	n	n	x	x
COC(=O)[C@@]12C[C@@H](CC(=O)NCCC(C)C)C(=O)N(Cc3cccc4ccccc34)C1=CCC(C)(C)C2	x	n	x	n	x	x	x	x
Cc1c(C(N)=O)sc2ncn(CC(=O)OC(C)C)c(=O)c12	n	n	78	n	n	n	n	n
COc1cccc(CNC(=O)[C@@H]2CCCN2C(=O)[C@H]2CCCCN2C(=O)OC(C)(C)C)c1	x	n	x	n	x	x	x	x
SMILES	GRK2 aptamer HTS	SUMO1 PPI mod	DNMT1 inh	LMPTP inh	Scp1 inh	STEP block	DNMT1 confirm	Beacon interf	others
O=C(Nc1cc2nn(-c3ccccc3)nc2cc1Cl)c1ccco1	n	n	75	n	n	n	n	n
CCN(CC)C(=O)C1=C(C)N(Cc2ccc(F)cc2)C(=O)C(CC(=O)NCCCN(C)C)C1 (stereo not given)	x	n	n	n	x	n	x	x
CC1(C(=O)NS(=O)(=O)c2cccc(F)c2)CCN1C(=O)Cc1cccs1 (stereo not given)	x	n	n	n	x	n	x	x
OC(CNC1CCCCC1)CON=C1CCSc2c(Cl)cccc21 (stereo not given)	x	n	n	n	x	n	x	x
Cc1ccccc1-c1cc2nc(C)c(C)c(=O)n2[nH]1	n	n	84	n	n	n	n	n
CCOC(=O)c1cc2c(=Cc3ccc(N(C)C)cc3)c3ccccc3n2[n+]1C	x	n	n	n	n	n	x	x
C=CCNc1ncnc2c1ncn2[C@H]1CN(Cc2cccc3ccccc23)C[C@@H](CO)O1	x	n	n	n	x	n	x	x
CCN(CC)CCNc1nc2cc(OC)c(OC)cc2c2nc(-c3ccccc3)nn12	n	n	67	n	n	n	n	n	DNMT1 interf DR=n
O=C(N/N=C/c1ccc2c(c1)OCO2)c1sc2cc(Cl)ccc2c1Cl	n	n	67.2	n	n	n	n	n
Oc1ccc(F)c2cccnc12	n	n	68	n	n	n	n	n
O=C(Cc1ccccc1)NNC(=O)c1ccc(NC(=O)c2ccccc2)cc1	n	n	n	n	n	n	x	x
Cn1c(SCC(=O)c2cc(Cl)c(Cl)s2)nnc1-c1ccco1	x	n	52	n	n	n	n	n
CCNC(=O)C1(C)CCCN(Cc2cccc(Oc3ccccc3)c2)C1 (stereo not given)	x	n	n	n	x	n	x	x
Cc1nc2sccn2c(=O)c1CCN1CCC(=C(c2ccc(F)cc2)c2ccc(F)cc2)CC1	n	n	59.2	n	n	n	n	n
COC(=O)[C@@]12C[C@@H](CC(=O)NCCc3ccccc3OC)C(=O)N(CCc3ccc(OC)c(OC)c3)C1=CCC(C)(C)C2	x	n	x	n	x	x	x	x
O=C(CN1C(=O)c2ccccc2C1=O)Nc1ccc(-c2nc3ccccc3o2)cc1	n	n	78.0	n	n	n	n	n
COc1cc2c(C#N)c(N3CCCCC3)nc(N)c2c(N)n1	n	52	65	n	n	n	n	n
CC(C)(C)OC(=O)[C@H](Cc1ccccc1)NC(=O)c1nc[nH]c1C(=O)N[C@@H](Cc1ccccc1)C(=O)OC(C)(C)C	n	n	n	n	n	n	x	x
O=C(Cn1cnnn1)OCC(=O)c1ccc(Cl)s1	n	n	58	n	n	n	n	n
Cc1ccc(CNC(=O)c2c(-c3ccccc3Cl)noc2C)cc1	n	n	n	n	n	n	x	x
Cc1ccc(-c2ccc(/C=N\NC(=O)c3cc4c(ccc5ccccc54)o3)o2)cc1[N+](=O)[O-]	n	n	71.9	n	n	n	n	n

Compound activity as filed in PubChem BioAssay.
